In ChEMBL document CHEMBL4689842, “EUbOPEN Chemogenomics Library wave 1” (2021):

System: HEK-293T
Experiment: Multiplex assay against HEK293T;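 on Population Tubulin-Different-Phenotype (%): share of the cells with healthy nuclei that show this phenotype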
Format: toxicity, cell-based
Details: human
Outline: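 Cells were classed with CellPathfinder machine-learning gating, first as Hoechst high-intensity objects or normal cells, then (normal cells) as healthy, pyknosed or fragmented nuclei, and finally (pyknosed cells) as mitotic or apoptotic. Staining of live cells at seeding used Hoechst33342, BioTracker Green Microtubule Cytoskeleton Dye, MitoTracker Red and Annexin V Alexa Fluor 680, with imaging on a CQ1 microscope at 37°C and 5% CO2 after compound addition. Tubulin, mitochondrial-mass and membrane-permeability phenotypes are per cents of healthy-nucleus cells.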

[1] = 12 h, 1 µM, compound concentration 1 uM, replicate 1
[2] = 12 h, 1 µM, compound concentration 1 uM, replicate 2
[3] = 12 h, 10 µM, compound concentration 10 uM, replicate 1
[4] = 12 h, 10 µM, compound concentration 10 uM, replicate 2
[5] = 24 h, 1 µM, compound concentration 1 uM, replicate 1
[6] = 24 h, 1 µM, compound concentration 1 uM, replicate 2
[7] = 24 h, 10 µM, compound concentration 10 uM, replicate 1
[8] = 24 h, 10 µM, compound concentration 10 uM, replicate 2
[9] = 48 h, 1 µM, compound concentration 1 uM, replicate 1
[10] = 48 h, 1 µM, compound concentration 1 uM, replicate 2
[11] = 48 h, 10 µM, compound concentration 10 uM, replicate 1
[12] = 48 h, 10 µM, compound concentration 10 uM, replicate 2

In the case of Cl.O=c1c2cccn2c2ccccc2n1CCCN1CCC(c2ccc(Cl)cc2)CC1, the “Population Apoptotic (%)” value [1] is reported as 57%, the “Population Fragmented Nuclei (%)” value [1] is reported as 7% and the “Population Healthy Nuclei (%)” value [1] is reported as 47%. For the same compound, the “Population Hoechst High Intensity Objects (%)” value [1] was 10%, the “Population Membrane Permeable-Phenotype (%)” value [1] was 0% and the “Population Mitochondria Different-Phenotype (%)” value [1] was 95%. For the same compound, the “Population Mitotic Cells (%)” value [1] was 42%, the “Population Normal (%)” value [1] was 89% and the “Population Pyknosed Nuclei (%)” value [1] was 44%. For the same compound, the “Population Tubulin-Different-Phenotype (%)” value [1] was 80%, the “Total Cell Count” value [1] was 267 and the “Population Apoptotic (%)” value [2] was 30%. For the same compound, the “Population Fragmented Nuclei (%)” value [2] was 5%, the “Population Healthy Nuclei (%)” value [2] was 38% and the “Population Hoechst High Intensity Objects (%)” value [2] was 5%. The “Population Membrane Permeable-Phenotype (%)” value [2] was 6%, the “Population Mitochondria Different-Phenotype (%)” value [2] was 65% and the “Population Mitotic Cells (%)” value [2] was 69%. The “Population Normal (%)” value [2] was 94%, the “Population Pyknosed Nuclei (%)” value [2] was 56% and the “Population Tubulin-Different-Phenotype (%)” value [2] was 59%. The “Total Cell Count” value [2] was 238, the “Population Apoptotic (%)” value [3] was 86% and the “Population Fragmented Nuclei (%)” value [3] was 8%. For the same compound, the “Population Healthy Nuclei (%)” value [3] was 34%, the “Population Hoechst High Intensity Objects (%)” value [3] was 17% and the “Population Membrane Permeable-Phenotype (%)” value [3] was 5%. For the same compound, the “Population Mitochondria Different-Phenotype (%)” value [3] was 100%, the “Population Mitotic Cells (%)” value [3] was 13% and the “Population Normal (%)” value [3] was 82%. For the same compound, the “Population Pyknosed Nuclei (%)” value [3] was 57%, the “Population Tubulin-Different-Phenotype (%)” value [3] was 94% and the “Total Cell Count” value [3] was 297. The “Population Apoptotic (%)” value [4] was 92%, the “Population Fragmented Nuclei (%)” value [4] was 7% and the “Population Healthy Nuclei (%)” value [4] was 19%. The “Population Hoechst High Intensity Objects (%)” value [4] was 9%, the “Population Mitochondria Different-Phenotype (%)” value [4] was 91% and the “Population Mitotic Cells (%)” value [4] was 7%. The “Population Normal (%)” value [4] was 90%, the “Population Pyknosed Nuclei (%)” value [4] was 72% and the “Population Tubulin-Different-Phenotype (%)” value [4] was 86%. For the same compound, the “Total Cell Count” value [4] was 212, the “Population Apoptotic (%)” value [5] was 53% and the “Population Fragmented Nuclei (%)” value [5] was 7%. For the same compound, the “Population Healthy Nuclei (%)” value [5] was 55%, the “Population Hoechst High Intensity Objects (%)” value [5] was 12% and the “Population Membrane Permeable-Phenotype (%)” value [5] was 1%. The “Population Mitochondria Different-Phenotype (%)” value [5] was 93%, the “Population Mitotic Cells (%)” value [5] was 46% and the “Population Normal (%)” value [5] was 87%. The “Population Pyknosed Nuclei (%)” value [5] was 37%, the “Population Tubulin-Different-Phenotype (%)” value [5] was 73% and the “Total Cell Count” value [5] was 278. The “Population Apoptotic (%)” value [6] was 38%, the “Population Fragmented Nuclei (%)” value [6] was 5% and the “Population Healthy Nuclei (%)” value [6] was 56%. The “Population Hoechst High Intensity Objects (%)” value [6] was 4%, the “Population Membrane Permeable-Phenotype (%)” value [6] was 4% and the “Population Mitochondria Different-Phenotype (%)” value [6] was 75%. For the same compound, the “Population Mitotic Cells (%)” value [6] was 61%, the “Population Normal (%)” value [6] was 95% and the “Population Pyknosed Nuclei (%)” value [6] was 38%. For the same compound, the “Population Tubulin-Different-Phenotype (%)” value [6] was 65%, the “Total Cell Count” value [6] was 296 and the “Population Apoptotic (%)” value [7] was 84%. The “Population Fragmented Nuclei (%)” value [7] was 13%, the “Population Healthy Nuclei (%)” value [7] was 36% and the “Population Hoechst High Intensity Objects (%)” value [7] was 27%. The “Population Membrane Permeable-Phenotype (%)” value [7] was 6%, the “Population Mitochondria Different-Phenotype (%)” value [7] was 100% and the “Population Mitotic Cells (%)” value [7] was 15%. For the same compound, the “Population Normal (%)” value [7] was 72%, the “Population Pyknosed Nuclei (%)” value [7] was 50% and the “Population Tubulin-Different-Phenotype (%)” value [7] was 88%. The “Total Cell Count” value [7] was 286, the “Population Apoptotic (%)” value [8] was 98% and the “Population Fragmented Nuclei (%)” value [8] was 7%. The “Population Healthy Nuclei (%)” value [8] was 34%, the “Population Hoechst High Intensity Objects (%)” value [8] was 16% and the “Population Membrane Permeable-Phenotype (%)” value [8] was 3%. For the same compound, the “Population Mitochondria Different-Phenotype (%)” value [8] was 96%, the “Population Mitotic Cells (%)” value [8] was 1% and the “Population Normal (%)” value [8] was 83%. The “Population Pyknosed Nuclei (%)” value [8] was 58%, the “Population Tubulin-Different-Phenotype (%)” value [8] was 67% and the “Total Cell Count” value [8] was 206. For the same compound, the “Population Apoptotic (%)” value [9] was 43%, the “Population Healthy Nuclei (%)” value [9] was 77% and the “Population Hoechst High Intensity Objects (%)” value [9] was 7%. For the same compound, the “Population Membrane Permeable-Phenotype (%)” value [9] was 2%, the “Population Mitochondria Different-Phenotype (%)” value [9] was 63% and the “Population Mitotic Cells (%)” value [9] was 56%. For the same compound, the “Population Normal (%)” value [9] was 92%, the “Population Pyknosed Nuclei (%)” value [9] was 15% and the “Population Tubulin-Different-Phenotype (%)” value [9] was 59%. The “Total Cell Count” value [9] was 453, the “Population Apoptotic (%)” value [10] was 31% and the “Population Fragmented Nuclei (%)” value [10] was 7%. For the same compound, the “Population Healthy Nuclei (%)” value [10] was 70%, the “Population Hoechst High Intensity Objects (%)” value [10] was 5% and the “Population Membrane Permeable-Phenotype (%)” value [10] was 3%. The “Population Mitochondria Different-Phenotype (%)” value [10] was 32%, the “Population Mitotic Cells (%)” value [10] was 68% and the “Population Normal (%)” value [10] was 94%. For the same compound, the “Population Pyknosed Nuclei (%)” value [10] was 22%, the “Population Tubulin-Different-Phenotype (%)” value [10] was 54% and the “Total Cell Count” value [10] was 461. The “Population Apoptotic (%)” value [11] was 82%, the “Population Fragmented Nuclei (%)” value [11] was 15% and the “Population Healthy Nuclei (%)” value [11] was 35%. The “Population Hoechst High Intensity Objects (%)” value [11] was 38%, the “Population Membrane Permeable-Phenotype (%)” value [11] was 2% and the “Population Mitochondria Different-Phenotype (%)” value [11] was 97%. For the same compound, the “Population Mitotic Cells (%)” value [11] was 17%, the “Population Normal (%)” value [11] was 61% and the “Population Pyknosed Nuclei (%)” value [11] was 48%. For the same compound, the “Population Tubulin-Different-Phenotype (%)” value [11] was 79%, the “Total Cell Count” value [11] was 311 and the “Population Apoptotic (%)” value [12] was 98%. The “Population Fragmented Nuclei (%)” value [12] was 13%, the “Population Healthy Nuclei (%)” value [12] was 42% and the “Population Hoechst High Intensity Objects (%)” value [12] was 30%. The “Population Membrane Permeable-Phenotype (%)” value [12] was 3%, the “Population Mitochondria Different-Phenotype (%)” value [12] was 98% and the “Population Mitotic Cells (%)” value [12] was 1%. For the same compound, the “Population Normal (%)” value [12] was 69%, the “Population Pyknosed Nuclei (%)” value [12] was 43% and the “Population Tubulin-Different-Phenotype (%)” value [12] was 64%. The “Total Cell Count” value [12] was 191.
